The list is not random: actives were taken first. Their share in the collection is about 0.72%.
hIAP activ = human IAP activators, primary screen, biochemical, luminescence, uHTS; Intestinal-type alkaline phosphatase (Homo sapiens), P09923; purified human IAP, CDP-Star luminescence, 30 min; hits give high values; 1 = vehicle-only enzyme, 0 = enzyme-free background; activation factor at 10 µM; hit rate 0.16% among 330,000;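 active = activation factor of the enzyme at least 2-fold when tested at 20 µM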
Target sequence (P09923 whole entry, looked up): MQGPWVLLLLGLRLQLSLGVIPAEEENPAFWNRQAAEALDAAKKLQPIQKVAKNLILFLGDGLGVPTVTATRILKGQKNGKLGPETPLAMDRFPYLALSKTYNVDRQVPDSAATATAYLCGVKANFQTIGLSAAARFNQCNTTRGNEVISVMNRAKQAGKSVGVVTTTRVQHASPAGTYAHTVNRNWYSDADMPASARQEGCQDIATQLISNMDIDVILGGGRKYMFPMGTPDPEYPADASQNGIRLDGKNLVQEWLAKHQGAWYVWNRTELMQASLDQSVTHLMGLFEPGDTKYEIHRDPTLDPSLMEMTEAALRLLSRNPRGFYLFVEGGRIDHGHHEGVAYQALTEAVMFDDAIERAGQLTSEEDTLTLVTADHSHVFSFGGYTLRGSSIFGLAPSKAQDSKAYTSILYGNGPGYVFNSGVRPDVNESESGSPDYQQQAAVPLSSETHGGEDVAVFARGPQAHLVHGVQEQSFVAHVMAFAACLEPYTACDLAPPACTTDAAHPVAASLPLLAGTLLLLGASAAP
mIAP activ = activators of mouse IAP, primary screen, biochemical, luminescence, uHTS; intestinal alkaline phosphatase [Mus musculus]; hit rate 0.24% among 330,000; AID 2805, 2010; activation factor at 10 µM; muIAP, CDP-Star luminescence, 30 min; hits give high values; 1 = vehicle-only enzyme signal, 0 = enzyme-free wells;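 active = activation factor of at least 2 at 20 µM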
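Assay system: mouse IAP enzyme; reagent: chemiluminescent substrate CDP-Star; dosing: test compounds delivered from DMSO solution; schedule: 30 min at room temperature; measured by: luminescence from enzymatic CDP-Star hydrolysis; controls: DMSO-only wells and no-enzyme negative control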
hIAP inh = human IAP inhibitors, primary screen, biochemical, luminescence, uHTS. Intestinal-type alkaline phosphatase (Homo sapiens), P09923. purified IAP, CDP-Star luminescence, 30 min. inhibition, % at 10 µM. hit rate 0.12% among 330,000. AID 2544, 2010;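 active = inhibition reaching a set limit with compound at 10 µM in the primary screen, cut at about 35% in these data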;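 also: plate controls were DMSO wells with enzyme for no effect and no-enzyme buffer wells for full effect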
mIAP inh = inhibitors of mouse IAP, primary screen, biochemical, luminescence, uHTS; inhibition, % at 10 µM; AID 2806, 2010; intestinal alkaline phosphatase [Mus musculus]; hit rate 0.2% among 330,000; purified mouse IAP, CDP-Star luminescence, 30 min;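 active = inhibition of at least 40% at 10 µM in the primary screen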;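 also: plate controls were DMSO with enzyme for no effect and no enzyme wells for full effect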
bIAP activator = bovine intestinal alkaline phosphatase activators, primary screen, biochemical, bovine IAP, CDP-star luminescence; purified bovine IAP, 30 min; hits give high values; fold of DMSO-control signal, blank-subtracted; hit rate 0.17% among 200,000; alkaline phosphatase, intestinal [Bos taurus]; AID 1016, 2008; activation factor at 20 µM;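 active = activation factor of 2 or more at 20 µM, a signal rise over negative controls twice the positive control's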
bIAP inhibitor = bovine intestinal alkaline phosphatase inhibitors, primary screen, selectivity assay for TNAP inhibitor project, biochemical, bovine IAP, CDP-star luminescence; AID 1019, 2008; alkaline phosphatase, intestinal [Bos taurus]; inhibition, % at 20 µM; purified bovine IAP, 30 min; 190,000 tested, under 10 active;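 active = over 50% inhibition of intestinal alkaline phosphatase at 20 µM in the single-dose screen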
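test system = bovine IAP enzyme | medium = DEA buffer 100 mM, pH 9.8, with MgCl2 1.0 mM, ZnCl2 0.02 mM | detection = luminescence | dosing = single compound dose of 20 µM, 2% DMSO final | incubation = 30 min reaction at room temperature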
hIAP act confirm = human IAP activators, confirmation, biochemical, luminescence, single concentration, uHTS hits; purified IAP, CDP-Star luminescence, 30 min; hits give low values; hit rate 10% among 880; AID 434926, 2010; shares compounds with hIAP activ; activation (%Activity, negative = activation), % at 8.3 µM;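 active = at least twofold enzyme activation in any of six single-dose repeats, which the averaged readout prints as negative percent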
mIAP inh conf = inhibitors of mouse IAP, confirmation, biochemical, luminescence, single concentration. shares compounds with mIAP inh. purified mouse IAP, CDP-Star luminescence, 30 min. inhibition, % at 10 µM. hit rate 4.7% among 11,000. AID 434971, 2010;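 active = inhibition of at least 40% at 10 µM in either of the two replicates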;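 also: plate controls were DMSO wells with enzyme for no effect and buffer wells lacking enzyme for full effect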
Active calls of the source: *; i = inactive; nt = no result shown.

SMILES | hIAP activ | mIAP activ | hIAP inh | mIAP inh | bIAP activator | bIAP inhibitor | hIAP act confirm | mIAP inh conf
Cc1ccc(SCc2nc3ccccc3n2CC(=O)Nc2c(C)cccc2C)cc1 | 0.87 | 1.8 | 13 | -75 | 1.4 | -38 | nt | nt
COc1cc(/C=C/C(O)=C/C(=O)/C=C/c2ccc(O)cc2)ccc1O | 0.65 | 0.47 | 35* | 53* | nt | nt | 11 | 48*
Cc1ccc(CNC(=O)c2cc(-c3cc(C)cc(C)c3O)n[nH]2)cc1 | 1.9 | 1.2 | -90 | -21 | nt | nt | nt | nt
COc1cc(/C=C2/SC(=S)N(Cc3ccccc3)C2=O)ccc1O | 0.96 | 0.72 | 4 | 28 | nt | nt | nt | nt
O=C(Nc1ccc(Cl)cc1)C1CC(=O)n2c(nc3ccccc32)N1 (centres undefined) | 2* | 2.7* | -104 | -169 | 1 | 2 | -7 | -106
Cc1cc(/C=N/n2cnnc2)c(C)n1-c1ccc(Cl)cc1 | 1 | 1 | -1 | 0 | 0.9 | 10 | nt | nt
COc1ccccc1N(C(=O)c1csnn1)C(C(=O)NC1CCCC1)c1ccccc1 (centres undefined) | 1.1 | 0.98 | -6 | 2 | nt | nt | nt | nt
Cc1c(C)n(Cc2ccccc2)c2ccc(C(=O)O)cc12 | 0.98 | 0.98 | 2 | 2 | nt | nt | nt | nt
CC(C)OC(=O)COc1cc(O)c2c(=O)cc(-c3ccccc3)oc2c1 | 0.91 | 0.92 | 9 | 8 | nt | nt | nt | nt
O=C(COc1ccccc1C(=O)N/N=C\c1ccc(O)c(O)c1)N/N=C/c1ccc(O)c(O)c1 | 0.42 | 0.27 | 58* | 73* | 0.5 | 49 | 3 | 82*
CCOC(=O)c1ccccc1NC(=O)COC(=O)CSC(C)C(=O)Nc1cc(C)on1 (centres undefined) | 0.92 | 0.98 | 8 | 2 | nt | nt | nt | nt
CCN(CC)CCNc1ncnc2c1[nH]c1ccc(OC)cc12 | 1.1 | 1.1 | -12 | -11 | nt | nt | nt | nt
CCOc1ccc(-c2n[nH]c(C)c2Oc2ccccc2OC)c(O)c1 | 0.96 | 1.1 | 4 | -12 | 1.6 | -58 | nt | nt
CC(C)n1cc(CN2CCC(C(=O)Nc3cccc(-c4cccc(Cl)c4)c3)CC2)cn1 | 8.8* | 6* | i | -495 | nt | nt | -97* | -297
CN=c1scc(-c2ccco2)n1/N=C/c1ccc(O)c(O)c1 | 0.65 | 0.45 | 35* | 55* | 0.9 | 9 | -22 | 63*
CCn1nc(C)c(CN2CCC(C(=O)Nc3cccc(-c4cccc(F)c4)c3)CC2)c1C | 6.1* | 4.9* | i | -387 | nt | nt | 51 | -208
Cc1cccc(NC(=O)NCC2CCN(c3ccc(S(=O)(=O)N4CCOCC4)cc3)CC2)c1 | 2.1* | 3.5* | -108 | -251 | nt | nt | -20 | -156
COc1ccc(C[C@H]2CN3C(=NC[C@@H]3C(C)C)N2CCNC(=O)CCC2CCCCC2)cc1 | 0.85 | 1 | 14 | -2 | 1.1 | -15 | nt | nt
O=C(NN1C(=O)/C(=C/c2ccc(O)c(O)c2)SC1=S)c1ccccc1 | 0.31 | 0.56 | 69* | 44* | nt | nt | 2 | 78*
Cc1cc(=O)n2[nH]c(C(=O)O)nc2n1 | 1.1 | 0.88 | -13 | 12 | 0.9 | 6 | nt | nt
CCCC[C@@H]1CCCO[C@@](C(=O)NCc2cc(C)n(C)n2)(C(F)(F)F)C1 | 0.97 | 0.98 | 3 | 2 | nt | nt | nt | nt
N#C/C(=C\c1ccc(O)c(O)c1)C(=O)c1ccc(O)c(O)c1 | 0.63 | 0.13 | 37* | 87* | nt | nt | 74 | 86*
COc1cc(NC(=O)NCC2CCN(Cc3ccccc3C)CC2)cc(OC)c1OC | 2.4* | 3.5* | -141 | -253 | nt | nt | 30 | -190

Assay outcomes as filed in PubChem BioAssay.
